Experimental data reported in ChEMBL document CHEMBL3228032, “Aryloxyalkyloxy- and aralkyloxy-4-hydroxy-3-nitrocoumarins which inhibit histamine release in the rat and also antagonize the effects of a slow reacting substance of anaphylaxis” (J Med Chem, 1979).

What was measured:
Ileum = assay: Antagonism of slow reacting substance of anaphylaxis-induced effect in guinea pig ileum; assay type: functional, tissue-based; settings: Cavia porcellus
Summary of the method: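 SRS-A standard: heated supernatant of pooled rat peritoneal fluid taken 5 min after antigen challenge in passive peritoneal anaphylaxis. Assayed on isolated terminal guinea pig ileum in 4 mL Tyrode's with atropine 5 × 10⁻⁷ M and mepyramine maleate 10⁻⁶ M. Antagonist in water added 30 s before a submaximal SRS-A dose. At least three concentrations, more than one ileum. Bath concentration for 50% inhibition taken from log concentration-inhibition curve, by eye or best-fit line with 95% confidence limits.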

Rattus norvegicus = assay: Antiallergic activity against ip dosed passive peritoneal anaphylaxis rat model assessed as inhibition of histamine release in peritoneal fluid administered 30s prior to ovalbumin challenge measured per rat after 5 mins; assay type: functional
Summary of the method: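 Rat anti-ovalbumin antiserum raised with Bordetella pertussis vaccine adjuvant; rats given 2 mL of 1:5 antiserum ip. 2 h later, Pontamine Sky Blue iv, then compound in 1 mL saline ip (saline controls), groups of 5–7, randomized. Challenge 30 s later ip with 5 mL Tyrode containing heparin 50 μg/mL and ovalbumin 0.4 mg/mL. Peritoneal fluid collected at 5 min for histamine. Dose reducing histamine to 50% of controls from log dose-response line, 95% confidence limits.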

Compound | IC50 (Ileum) | ED50 (Rattus norvegicus)
O=C(O)c1ccc(OCCCOc2ccc3c(O)c([N+](=O)[O-])c(=O)oc3c2)cc1 | > 20 µM | 
O=c1oc2cccc(OCCCOc3ccccc3)c2c(O)c1[N+](=O)[O-] | 18 µM | 
O=c1oc2cccc(OCCCCOc3ccccc3)c2c(O)c1[N+](=O)[O-] | > 10 µM | 
O=c1oc2ccc(OCCOc3ccccc3)cc2c(O)c1[N+](=O)[O-] | 17 µM | 
O=c1oc2ccc(OCCCOc3ccccc3)cc2c(O)c1[N+](=O)[O-] | 2.3 µM | 
O=c1oc2ccc(OCCCCCOc3ccccc3)cc2c(O)c1[N+](=O)[O-] | 2 µM | 
O=c1oc2ccc(OCCCCCCOc3ccccc3)cc2c(O)c1[N+](=O)[O-] | 0.78 µM | 
O=c1oc2cc(OCCOc3ccccc3)ccc2c(O)c1[N+](=O)[O-] | > 10 µM | 
O=c1oc2cc(OCCCOc3ccccc3)ccc2c(O)c1[N+](=O)[O-] | 1.6 µM | 2.1 nM
O=c1oc2cc(OCCCCOc3ccccc3)ccc2c(O)c1[N+](=O)[O-] | 3.6 µM | 
O=c1oc2cc(OCCCCCOc3ccccc3)ccc2c(O)c1[N+](=O)[O-] | 8.4 µM | 
O=c1oc2cc(OCCCCCCOc3ccccc3)ccc2c(O)c1[N+](=O)[O-] | > 20 µM | 
O=c1oc2c(OCCCOc3ccccc3)cccc2c(O)c1[N+](=O)[O-] | > 20 µM | 
O=c1oc2cccc(OCCCc3ccccc3)c2c(O)c1[N+](=O)[O-] | > 20 µM | 
O=c1oc2ccc(OCc3ccccc3)cc2c(O)c1[N+](=O)[O-] | 22 µM | 
O=c1oc2ccc(OCCc3ccccc3)cc2c(O)c1[N+](=O)[O-] | 18 µM | 
O=c1oc2ccc(OCCCc3ccccc3)cc2c(O)c1[N+](=O)[O-] | 5.5 µM | 
O=c1oc2cc(OCc3ccccc3)ccc2c(O)c1[N+](=O)[O-] | 1.5 µM | 
O=c1oc2cc(OCCc3ccccc3)ccc2c(O)c1[N+](=O)[O-] | 4.4 µM | 
O=c1oc2cc(OCCCc3ccccc3)ccc2c(O)c1[N+](=O)[O-] | 7.8 µM | 

Compound | IC50 (Ileum) | ED50 (Rattus norvegicus)
O=c1oc2cc(OCCCCc3ccccc3)ccc2c(O)c1[N+](=O)[O-] | 4.5 µM | 
O=c1oc2cc(OCCCCc3ccc(Cl)cc3)ccc2c(O)c1[N+](=O)[O-] | 3.8 µM | 
Cc1ccc(CCCCOc2ccc3c(O)c([N+](=O)[O-])c(=O)oc3c2)cc1 | 2.5 µM | 
Cc1cc(OCCCOc2ccccc2)cc2oc(=O)c([N+](=O)[O-])c(O)c12 | 5.2 µM | 
CCc1cc2c(O)c([N+](=O)[O-])c(=O)oc2cc1OCCCOc1ccccc1 | > 10 µM | 
CCCc1c(OCCCOc2ccccc2)ccc2c(O)c([N+](=O)[O-])c(=O)oc12 | 0.54 µM | 
O=c1oc2cc(OCCCOc3ccc(F)cc3)ccc2c(O)c1[N+](=O)[O-] | 1 µM | 
O=c1oc2cc(OCCCOc3ccc(Cl)cc3)ccc2c(O)c1[N+](=O)[O-] | 4 µM | 
COc1ccc(OCCCOc2ccc3c(O)c([N+](=O)[O-])c(=O)oc3c2)cc1 | > 4 µM | 
CC(=O)c1ccc(OCCCOc2ccc3c(O)c([N+](=O)[O-])c(=O)oc3c2)cc1 | 6.1 µM | 
COC(=O)c1ccc(OCCCOc2ccc3c(O)c([N+](=O)[O-])c(=O)oc3c2)cc1 | > 10 µM | 
N#Cc1ccc(OCCCOc2ccc3c(O)c([N+](=O)[O-])c(=O)oc3c2)cc1 | > 10 µM | 
O=c1oc2cc(OCCCOc3ccc(-c4ccccc4)cc3)ccc2c(O)c1[N+](=O)[O-] | > 20 µM | 
Cc1ccc(OCCCOc2ccc3c(O)c([N+](=O)[O-])c(=O)oc3c2)cc1 | 4.5 µM | 
Cc1cccc(OCCCOc2ccc3c(O)c([N+](=O)[O-])c(=O)oc3c2)c1 | 4.4 µM | 
Cc1ccccc1OCCCOc1ccc2c(O)c([N+](=O)[O-])c(=O)oc2c1 | 0.59 µM | 
O=c1oc2cc(OCCCOc3ccc4c(c3)CCCC4)ccc2c(O)c1[N+](=O)[O-] | > 2 µM | 
CC(=O)c1ccc(OCCCOc2ccc3c(O)c([N+](=O)[O-])c(=O)oc3c2)cc1O | 2.8 µM | 
Cc1ccc(OCCCOc2ccc3c(O)c([N+](=O)[O-])c(=O)oc3c2)c([N+](=O)[O-])c1 | > 10 µM | 
CCCc1c(OCCCOc2ccc3c(O)c([N+](=O)[O-])c(=O)oc3c2)ccc(C(C)=O)c1O | 0.1 µM | 4.8 nM

Compound | IC50 (Ileum) | ED50 (Rattus norvegicus)
O=c1oc2cc(OCC(O)COc3ccccc3)ccc2c(O)c1[N+](=O)[O-] (stereo unspecified) | 12 µM | 
O=C(O)c1ccc(OCC(O)COc2ccc3c(O)c([N+](=O)[O-])c(=O)oc3c2)cc1 (stereo unspecified) | > 10 µM | 
CCc1ccccc1OCC(O)COc1ccc2c(O)c([N+](=O)[O-])c(=O)oc2c1 (stereo unspecified) | 2.7 µM | 
CCCc1ccccc1OCC(O)COc1ccc2c(O)c([N+](=O)[O-])c(=O)oc2c1 (stereo unspecified) | 0.11 µM | 1.1 nM
CCCc1cc(F)ccc1OCC(O)COc1ccc2c(O)c([N+](=O)[O-])c(=O)oc2c1 (stereo unspecified) | 0.14 µM | 1.7 nM
CC(C)c1ccccc1OCC(O)COc1ccc2c(O)c([N+](=O)[O-])c(=O)oc2c1 (stereo unspecified) | 0.16 µM | 
CCCc1cc(C(C)=O)ccc1OCC(O)COc1ccc2c(O)c([N+](=O)[O-])c(=O)oc2c1 (stereo unspecified) | 0.7 µM | 
CC(=O)c1ccc(OCC(O)COc2ccc3c(O)c([N+](=O)[O-])c(=O)oc3c2)cc1O (stereo unspecified) | > 20 µM | 
CC(=O)c1ccc(OCC(O)COc2ccc3c(O)c([N+](=O)[O-])c(=O)oc3c2)c(C)c1O (stereo unspecified) | 0.5 µM | 
CCCc1c(OCC(O)COc2ccc3c(O)c([N+](=O)[O-])c(=O)oc3c2)ccc(C(C)=O)c1O (stereo unspecified) | 0.08 µM | 6.5 ×10⁻¹⁰ M
CCCc1c(OCC(O)COc2ccc3c(O)c([N+](=O)[O-])c(=O)oc3c2)ccc(C(=O)CC)c1O (stereo unspecified) | 0.15 µM | 
CCc1cc(C(C)=O)c(O)cc1OCC(O)COc1ccc2c(O)c([N+](=O)[O-])c(=O)oc2c1 (stereo unspecified) | 3.5 µM | 
CCCc1c(OCC(O)COc2ccc3c(O)c([N+](=O)[O-])c(=O)oc3c2C)ccc(C(C)=O)c1O (stereo unspecified) | 0.025 µM | 2.4 nM
CCCc1c(O)c(C(C)=O)cc([N+](=O)[O-])c1OCC(O)COc1ccc2c(O)c([N+](=O)[O-])c(=O)oc2c1C (stereo unspecified) | 1.6 µM | 
CCCc1c(OCC(O)COc2ccc3c(O)c([N+](=O)[O-])c(=O)oc3c2CC)ccc(C(C)=O)c1O (stereo unspecified) | 0.05 µM | 
CCCc1c(OCC(O)COc2ccc3c(O)c([N+](=O)[O-])c(=O)oc3c2CCC)ccc(C(C)=O)c1O (stereo unspecified) | 0.2 µM | 6.2 ×10⁻¹⁰ M
O=C([O-])c1cc(=O)c2c(OCC(O)COc3cccc4oc(C(=O)[O-])cc(=O)c34)cccc2o1.[Na+].[Na+] [CROMOLYN SODIUM] |  | 5.2 nM
CCCc1c(OCC(O)COc2ccc3c(=O)cc(C(=O)O)oc3c2CCC)ccc(C(C)=O)c1O (stereo unspecified) [FPL-55712] | 0.17 µM | 3.2 ×10⁻⁸ M
